Test results reported in ChEMBL document CHEMBL3585274, “Antiviral Activity of Diterpene Esters on Chikungunya Virus and HIV Replication” (J Nat Prod, 2015).

Tests used:
[1] = test system: Chikungunya virus; test: Antiviral activity against chikungunya virus Indian ocean strain 899 infected in Vero cells assessed as virus-induced cytopathic effect after 6 to 7 days; assay type: functional, cell-based; settings: Indian ocean strain 899, Vero
[2] = Selectivity index, CC50 for african green monkey Vero cells to EC50 for chikungunya virus Indian ocean strain 899; assay type: toxicity, cell-based; settings: read-out: Ratio CC50/EC50
[3] = test system: Human immunodeficiency virus 1; test: Antiviral activity against HIV1 3B infected in MT4 cells assessed as cell viability after 5 days by MTT assay; assay type: functional, organism-based; settings: Human immunodeficiency virus 1, 3B, MT4, 120 h
How it was run: (§1)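 MT-4 cells ([…] cells/mL suspension) infected with HIV-1 IIIB or HIV-2 ROD at 100−300 CCID50, with mock-infected wells run in parallel. Serial 5-fold compound dilutions in triplicate wells. Viability by MTT after 5 days, absorbance at 540 and 690 nm, median OD of three wells. Median ± median absolute deviation from ≥3 independent assays.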

[4] = Selectivity index, CC50 for african green monkey Vero cells to EC50 for HIV1 3B; assay type: toxicity, cell-based; settings: read-out: Ratio CC50/EC50
How it was run: (§2)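 SI = CC50 in Vero cells ÷ EC50 against HIV-1 IIIB or HIV-2 ROD. CC50 is the 50% antimetabolic concentration from MTS dose−response in Vero. EC50 is from the MT-4/MTT 5-day antiviral assay.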

[5] = test system: Human immunodeficiency virus 2; test: Antiviral activity against HIV2 ROD infected in MT4 cells assessed as cell viability after 5 days by MTT assay; assay type: functional, organism-based; settings: Human immunodeficiency virus 2, ISOLATE ROD, MT4, 120 h; how it was run: as §1
[6] = Selectivity index, CC50 for african green monkey Vero cells to EC50 for HIV2 ROD; assay type: toxicity, cell-based; settings: read-out: Ratio CC50/EC50; how it was run: as §2

Compound | EC50 [1] [nM] | selectivity ratio [2] | EC50 [3] [nM] | selectivity ratio [4] | EC50 [5] [nM] | selectivity ratio [6]
CC(=O)O[C@@H]1[C@@H](C)[C@@]2(O)[C@@H](C=C(CO)C[C@]3(O)C(=O)C(C)=C[C@@H]23)[C@@H]2C(C)(C)[C@]12O | > 245000 | 0.8 | > 307000 | > 1 | > 307000 | –
CCCC(=O)O[C@@H]1[C@@H](C)[C@@]2(O)[C@@H](C=C(C=O)C[C@]3(O)C(=O)C(C)=C[C@@H]23)[C@@H]2C(C)(C)[C@]12OC(=O)CCC | 13100 | 2.7 | > 20000 | – | > 35000 | –
CCCCCCCCC(=O)O[C@@H]1[C@@H](C)[C@@]2(O)[C@@H](C=C(COC(=O)Cc3ccc(O)c(OC)c3)C[C@]3(O)C(=O)C(C)=C[C@@H]23)[C@@H]2C(C)(C)[C@]12OC(=O)CCCCCCCC | 600 | 3.7 | 36 | 483 | 4 | –
CC1=C[C@H]2[C@@]3(O)[C@H](C)[C@@H](O)[C@]4(O)[C@H]([C@@H]3C=C(CO)C[C@]2(O)C1=O)C4(C)C [PHORBOL] | > 343000 | > 1 | > 343000 | > 1 | > 343000 | –
CCCCCCCCCC(=O)O[C@@]12[C@H](O)[C@@H](C)[C@@]3(O)[C@@H](C=C(CO)C[C@]4(O)C(=O)C(C)=C[C@@H]34)[C@@H]1C2(C)C | 2200 | 9.7 | 900 | 130 | 150 | –
CC(=O)O[C@@]12[C@H](O)[C@@H](C)[C@@]3(O)[C@@H](C=C(CO)C[C@]4(O)C(=O)C(C)=C[C@@H]34)[C@@H]1C2(C)C | > 174000 | – | > 217000 | 1 | 101000 | –
C=C(C)[C@]12C[C@@H](C)[C@@]34O[C@](Cc5ccccc5)(O[C@@H]1[C@@H]3C=C(COC(=O)Cc1ccc(O)c(OC)c1)C[C@]1(O)C(=O)C(C)=C[C@@H]41)O2 [RESINIFERATOXIN] | 1800 | 2.3 | 26000 | 8 | 22600 | –
CC(=O)OCC1=C[C@H]2[C@@H]3C(C)(C)[C@]3(OC(C)=O)[C@H](O)[C@@H](C)[C@]2(O)[C@@H]2C=C(C)C(=O)[C@@]2(O)C1 | 24600 | 1.7 | > 279000 | 1 | 243000 | –
CCCCCCCCCCCCCC(=O)O[C@@H]1[C@@H](C)[C@@]2(O)[C@@H](C=C(CO)C[C@]3(O)C(=O)C(C)=C[C@@H]23)[C@@H]2C(C)(C)[C@]12OC(C)=O [PHORBOL MYRISTATE ACETATE] | – | 1960 | 0.9 | 220 | 0.7 | –
CC(=O)O[C@@]12C[C@@H](C)[C@@]3(O)[C@@H](C=C(CO)C[C@]4(O)C(=O)C(C)=C[C@@H]34)[C@@H]1C2(C)C [PROSTRATIN] | 2700 | 22.8 | 1900 | 171 | 900 | –
CCCCCCCCCC(=O)O[C@@H]1[C@@H](C)[C@@]2(O)[C@@H](C=C(CO)C[C@]3(O)C(=O)C(C)=C[C@@H]23)[C@@H]2C(C)(C)[C@]12O | 4900 | 1.5 | 4900 | 4 | 2000 | –
CCCCCCCCCCCCCC(=O)O[C@@H]1[C@@H](C)[C@@]2(O)[C@@H](C=C(C=O)C[C@]3(O)C(=O)C(C)=C[C@@H]23)[C@@H]2C(C)(C)[C@]12OC(C)=O | 700 | 5.9 | 3300 | 5 | 1200 | –
CNc1ccccc1C(=O)O[C@@H]1[C@@H](C)[C@@]2(O)[C@@H](C=C(CO)C[C@]3(O)C(=O)C(C)=C[C@@H]23)[C@@H]2C(C)(C)[C@]12OC(C)=O | 15000 | 1.1 | 9 | 749 | 3000 | –
C/C=C(/C)C(=O)O[C@H]1C(C)=C[C@]23C(=O)[C@@H](C=C(CO)[C@@H](O)[C@]12O)[C@H]1[C@@H](C[C@H]3C)C1(C)C [INGENOL MEBUTATE] | 22900 | 2.3 | 17 | 7850 | 9 | –
CCCCCCCCCCCCCC(=O)O[C@@]12[C@H](O)[C@@H](C)[C@@]3(O)[C@@H](C=C(CO)C[C@]4(O)C(=O)C(C)=C[C@@H]34)[C@@H]1C2(C)C | 990 | 9 | 240 | 107 | 78 | –
CCCC(=O)O[C@@H]1[C@@H](C)[C@@]2(O)[C@@H](C=C(CO)C[C@]3(O)C(=O)C(C)=C[C@@H]23)[C@@H]2C(C)(C)[C@]12OC(=O)CCC | 1800 | 2.1 | 79 | 3160 | 14 | –
CCCCCCCCCC(=O)O[C@@H]1[C@@H](C)[C@@]2(O)[C@@H](C=C(CO)C[C@]3(O)C(=O)C(C)=C[C@@H]23)[C@@H]2C(C)(C)[C@]12OC(=O)CCCCCCCCC | 6 | 686 | 1.2 | 754 | 0.2 | –
CCCC(=O)O[C@@]12[C@H](O)[C@@H](C)[C@@]3(O)[C@@H](C=C(CO)C[C@]4(O)C(=O)C(C)=C[C@@H]34)[C@@H]1C2(C)C | 20000 | 12.3 | 122000 | > 3 | 25000 | –
COc1cc(CC(=O)OCC2=C[C@H]3[C@@H]4C(C)(C)[C@]4(OC(C)=O)[C@H](OC(=O)Cc4ccccc4)[C@@H](C)[C@]3(O)[C@@H]3C=C(C)C(=O)[C@@]3(O)C2)ccc1O | 1700 | 14.2 | 750 | 23 | 80 | –
CCCCCCCCCC(=O)O[C@@H]1[C@@H](C)[C@@]2(O)[C@@H](C=C(CO)C[C@@]3(O)C(=O)C(C)=C[C@@H]23)[C@@H]2C(C)(C)[C@]12OC(=O)CCCCCCCCC | 1500 | 2.2 | > 16000 | – | > 16000 | –
Cc1cn([C@H]2C[C@H](N=[N+]=[N-])[C@@H](CO)O2)c(=O)[nH]c1=O [ZIDOVUDINE] | – | – | 7100 | 3520 | 6000 | > 4180
CC(=O)OCC1=C[C@H]2[C@@H]3C(C)(C)[C@]3(OC(C)=O)[C@H](OC(C)=O)[C@@H](C)[C@]2(O)[C@@H]2C=C(C)C(=O)[C@@]2(O)C1 | 32600 | 2.2 | 27400 | > 9 | 6600 | –
CC1=C[C@]23C(=O)[C@@H](C=C(CO)[C@@H](O)[C@]2(O)[C@H]1O)[C@H]1[C@@H](C[C@H]3C)C1(C)C [INGENOL] | 30100 | 4.8 | 209000 | > 2 | 131000 | –
CC(=O)O[C@@H]1[C@@H](C)[C@@]2(O)[C@@H](C=C(CO)C[C@]3(O)C(=O)C(C)=C[C@@H]23)[C@@H]2C(C)(C)[C@]12OC(C)=O | 9400 | 4.2 | 4800 | > 59 | 1000 | –
CCCCCCCCCCCCCC(=O)O[C@@H]1[C@@H](C)[C@@]2(O)[C@@H](C=C(CO)C[C@@]3(O)C(=O)C(C)=C[C@@H]23)[C@@H]2C(C)(C)[C@]12OC(C)=O | – | 1.9 | > 18000 | – | > 17000 | –
CC1=C[C@]23C(=O)[C@@H](C=C(COC(=O)c4ccccc4)[C@@H](O)[C@]2(O)[C@H]1OC(=O)c1ccccc1)[C@H]1[C@@H](C[C@H]3C)C1(C)C | 1200 | 6.4 | 27 | 3400 | 9 | –
CCCCCC(=O)O[C@@H]1[C@@H](C)[C@@]2(O)[C@@H](C=C(CO)C[C@]3(O)C(=O)C(C)=C[C@@H]23)[C@@H]2C(C)(C)[C@]12OC(=O)CCCCC | 3200 | 1.8 | 7 | 2890 | 1.2 | –
C/C=C(\C)C(=O)O[C@@H]1[C@@H](C)[C@@]2(O)[C@@H](C=C(CO)C[C@]3(O)C(=O)C(C)=C[C@@H]23)[C@@H]2C(C)(C)[C@]12OC(=O)CCCCCCCCC | 1100 | 3.3 | 1.5 | 600 | 0.2 | –
